# Assay outcomes (PubChem)
# Most compounds without a hit are left out; they make up all but 1.9% or so of the library.
# TbHK1 inh: Trypanosoma brucei hexokinase 1 inhibitors, primary screen, biochemical, G6PDH-coupled NADH absorbance, MLSCN library | hit rate 0.11% among 220,000 | recombinant TbHK1, G6PDH-coupled NADH A340 | inhibition, % at 10 µM;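 active = inhibition of 50% or more in the single-dose primary screen; inactive = inhibition below 50%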
# Insulin prom up: insulin promoter activators in MIN6 cells, imaging, high-content screening, mouse beta cells. hit rate 0.3% among 190,000. z-score at 5 µM. MIN6 insulin promoter-GFP reporter; active compounds read high;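 active = z-score above 3 at 5 µM with at least 500 cells counted in the well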
# MT stabilize HCS: microtubule stabilizers in HeLa cells, primary screen, imaging, high-content imaging. HeLa tubulin immunostaining HCS, 24 h; share of cells brighter than vehicle mean+2SD. % tubulin-high responders, % at 10 µM. hit rate 0.83% among 200,000;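 active = plate Z-score above 3 for both tubulin-high and condensed-nucleus cell shares, with cell loss under 80%, at 10 µM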;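 also: anti alpha tubulin signal scored within the nucleus-defined area of each cell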
# bCat nuc transl: modulators of beta-catenin nuclear translocation, primary screen, imaging, HeLa cells, immunofluorescence, high-content; nuclear translocation activity, % at 5 µM; hit rate 0.3% among 190,000; AID 1665, 2009;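 active = nuclear translocation activity above 50% at 5 µM, with a well cell count of 50 or more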;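 also: per-cell ratio of nuclear to cytoplasmic median beta-catenin stain intensity; plate controls were DMSO negative control for no effect and GSK-3 inhibitor IX positive control for full effect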
#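 Technique: fluorescence imaging of beta-catenin antibody stain plus DAPI / Material: human HeLa cell line / Incubation: compound treatment 24 h, 37°C, 5% CO2 / Read-out basis: % activation of per-cell nuclear versus cytoplasmic median beta-catenin signal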
# Autophagy mod: autophagy modulators in MEF cells, primary screen, imaging, high-content, MEF GFP-LC3; MEF GFP-LC3 puncta imaging; test concentration mostly 10 µM; calls only at 10 µM (by protocol); hit rate 0.98% among 190,000; AID 463193, 2010;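 active = percentage of spot-positive cells more than 3 SD above its plate mean, without a fluorescence outlier flag or 80% toxicity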;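 also: spot-positive cell cutoff set from DMSO-treated cells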
# G6PDH ctr: Leuconostoc G6PDH inhibition, confirmation, counter-screen for TbHK1 inhibitor project, biochemical, DPI cherry-picked compounds, single concentration; shares compounds with TbHK1 inh; AID 2516, 2010; hit rate 7% among 210; purified G6PDH, NADH absorbance, 1 h; inhibition, % at 10 µM;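 active = at least 50% inhibition in the glucose-6-phosphate dehydrogenase coupled counterscreen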
# TbHK1 rescreen: TbHK1 inhibitor retest, confirmation, biochemical, DPI cherry-picked primary actives. recombinant TbHK1, G6PDH-coupled NADH A340 absorbance. hit rate 10% among 210. shares compounds with TbHK1 inh. AID 2560, 2010. inhibition, % at 10 µM;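 active = inhibition of at least 50% in both of the two screening runs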;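 also: 0% and 100% set by the maximum and minimum signal control wells on each plate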
# Numbers without * were called inactive; i = inactive; / = not tested or not shown; + = active, no number; ! = a repeat was not active.
SMILES,TbHK1 inh,Insulin prom up,MT stabilize HCS,bCat nuc transl,Autophagy mod,G6PDH ctr,TbHK1 rescreen
O=C(C1CCN(S(=O)(=O)c2cccc3nsnc23)CC1)N1CCc2ccccc2C1,54*,-0.26,5,0,i,-30,-19
COc1ccc(CNC(=O)C2CCN(C(=O)[C@@H](CC(C)C)NC(=O)OC(C)(C)C)CC2)cc1,56*,0.09,4,-2,i,-9,1
COC(=O)c1[nH]c(=O)c2ccccc2c1OCc1ccccc1,54*,0.49,3,-1,i,-31,-27
CC(C)CNC(=O)NC1C(NC(=O)NCC(C)C)N(C)C(=O)N1C (configuration not stated),57*,0.12,4,-8,i,-9,-2
O=C(/C=C/c1cc[n+](CC(=O)c2ccc3cccc4c3c2CC4)cc1)c1ccc2cccc3c2c1CC3,75*,-0.15,/,-2,/,100*,45
CC1=C(C(=O)N2CCOCC2)C(c2ccc(Br)cc2)NC(=S)N1c1ccccc1 (configuration not stated),-1,1.1,0,-2,i,/,/
COc1ccc(CCNC(=O)C2CCCCC2C(=O)O)cc1OC (configuration not stated),59*,0.35,5,0,i,-5,3
COc1ccc(NC(=O)c2cccc([N+](=O)[O-])c2)cc1,2,0.22,1,0,i,/,/
COc1ccccc1-c1nnn(CC#N)n1,52*,-0.21,5,1,i,-6,-4
Cc1cc(NCCN2CCOCC2)n2nc(C)c(-c3ccccc3)c2n1,-16,-0.46,4,-1,i,/,/
CC1CCCN(Cc2c(O)ccc3c(=O)c(-c4nc5ccccc5s4)c(N)oc23)C1 (configuration not stated),-55,/,3,/,i,/,/
Cc1c(Cl)cccc1N1C(=O)C2ON(c3ccccc3)C(c3cccnc3)C2C1=O (configuration not stated),51*,-0.24,4,2,i,-26,-9
C#CCN1C(=O)S/C(=C/C=C/c2ccc(N(C)C)cc2)C1=O,24,-0.43,5,-2,+,/,/
CC1CC(C)CN(C(=O)C(C)N(C)CC(=O)Nc2ccccc2Cl)C1 (configuration not stated),-2,/,3,1,i,/,/
COc1cc(-c2noc(CCC(=O)Nc3cccnc3)n2)cc(OC)c1OC,54*,1.4,5,-1,i,-9,1
COc1cc(NC(=O)c2cc(-c3cccc(O)c3)on2)cc(OC)c1OC,1,-0.34,5,3,/,/,/
CCOC(=O)c1oc2ccccc2c1NC(=O)c1cccc(OC)c1,15,-0.54,5,-1,i,/,/
O=C(NC(=S)NCC1CCCO1)c1ccc(Br)o1 (configuration not stated),-2,0.04,4,-3,i,/,/
COc1ccccc1NC(=O)C(C)NS(=O)(=O)c1ccc(Cl)cc1 (configuration not stated),0,0.9,2,-8,i,/,/
CCCc1ccc(C(=O)NC(=O)c2ccccc2O)cc1,-23,-3.1,/,1,/,/,/
CCOC(=O)CSc1nc2cc(OCC)ccc2cc1C#N,-5,1.3,4,0,i,/,/
CCN(CC)CCNCc1cc(Br)ccc1OCC(=O)NCc1ccccc1,2,-0.19,2,1,i,/,/
CCN(CC)S(=O)(=O)c1ccc(C(=O)Nc2ncn(Cc3ccccc3)n2)cc1,64*,0.15,4,0,i,-5,2
O=C1CN(C(=O)COC(=O)CCC(=O)c2ccc3c(c2)OCCO3)c2ccccc2N1,50*,-0.69,5,-3,i,-6,-5
C/C(=N\NC(=O)CC1N=C(Cc2ccccc2)NNC1=O)c1ccccc1 (configuration not stated),0,-0.01,4,0,i,/,/
SMILES,TbHK1 inh,Insulin prom up,MT stabilize HCS,bCat nuc transl,Autophagy mod,G6PDH ctr,TbHK1 rescreen
COC(=O)NCCOC(=O)N(O)c1ccc(Br)cc1,57*,-0.45,4,3,i,-1,3
Cc1ccccc1-n1sc2cc(F)ccc2c1=O,55*,1.6,2,1,i,-2,79*
CN(C)c1ccc(C(=S)N2CCOCC2)cc1,69*,0.85,4,-3,i,-20,-30
CC12CCC(C(=O)NC(c3ccccc3)c3ccccc3)(OC1=O)C2(C)C (configuration not stated),61*,0.62,1,/,i,-7,4
COC(=O)C1=C(NC(=O)c2ccc(C)c(C)c2)CCS1,57*,-0.06,5,-2,i,1,-1
Cc1c(NC(=O)CC(=O)Nc2c(C)n(C)n(-c3ccccc3)c2=O)c(=O)n(-c2ccccc2)n1C,74*,0.14,5,1,i,-5,4
Cc1nn(CCC#N)c(N)c1C1(O)C(=O)Nc2c(Cl)cc(Cl)cc21 (configuration not stated),-2,-0.16,/,1,/,/,/
C/C=C/C(=O)N1c2ccc(C)cc2C(C)=CC1(C)C,-13,-0.32,/,0,/,/,/
CS(=O)(=O)Nc1cccc(S(=O)(=O)N2CCN(C(=O)c3ccccc3)CC2)c1,-11,0.21,/,1,/,/,/
O=C1c2[nH]nc(-c3ccccc3O)c2C(c2ccc(F)cc2)N1Cc1ccco1 (configuration not stated),7,0.88,4,-6,i,/,/
NC(=O)C1CCN(C(=O)c2cc(S(=O)(=O)N3CCOCC3)c(Cl)cc2Cl)CC1,69*,1.1,6,-10,i,-8,-3
COC(=O)C(C)SC1=N/C(=C/c2ccc(-n3cncn3)cc2)C(=O)N1 (configuration not stated),-42,-0.87,/,-2,/,/,/
COc1ccc(-c2nc(N)n(C(=O)c3cccs3)n2)cc1,4,/,2,-1,i,/,/
COc1cc(C2C(C#N)=C(N)Oc3cc(N(C)C)ccc32)cc2c1OCO2 (configuration not stated),59*,-0.36,14*,80*,i,-7,-13
CCN(CC)CCCN1C(=O)c2oc3ccccc3c(=O)c2C1c1cccnc1 (configuration not stated),54*,-0.2,5,-5,i,-17,-10
CC(=O)/C=C(/C)NC(Cc1c[nH]c2ccccc12)C(=O)O (configuration not stated),51*!,0.06,5,-5,i,-17,-3
O=C(C1=C[C@H](c2ccccc2)C[C@H](OCCCCO)O1)N1CCOCC1,-12,0.53,3,-2,i,/,/
COc1ccc(CCNC(=O)c2nnn(CC(=O)Nc3ccccc3C)c2N)cc1OC,55*,/,5,/,i,-6,-7
CC1SCC(NC(=O)c2ccc(Cl)cc2)CS1 (configuration not stated),51*,0.54,/,0,/,-1,0
Cc1cc(NC(=O)COC(=O)CCCOc2ccc(Cl)cc2C)no1,55*,-0.08,6,-2,i,0,-4
